Measured values of several laboratories.
Effect on: cell growth or viability

SMILES | cell line | technique | tested at | time | measurement | value
C/C=C(/C)C(=O)O[C@@H]1[C@H](OC(C)=O)c2c(ccc3ccc(=O)oc23)OC1(C)C | HEp-2 | WST-1 |  |  | IC50 | 53.5 µM
C=C(C)C(CC=C(C)C)Cc1c(O)cc(OC)c2c1O[C@H](c1ccc(O)cc1O)CC2=O (single isomer, unassigned; (-)) | MCF7 | MTT |  |  | IC50 | 23.2 µM
O=c1oc2c(O)c(O)cc3c(=O)oc4c(O)c(O)cc1c4c23 | TZM-bl | MTT |  | 48 h | CC50 | 469 µg/mL
CC(=O)OC1c2c(ccc3ccc(=O)oc23)OC(C)(C)C1OC(=O)C(C)(O)C(C)O (stereo not drawn) | MCF7 | WST-1 |  |  | IC50 | 6.1 µM
Cc1cccc2nc(-c3ccc([N+](=O)[O-])o3)[nH]c12 | HEp-2 | resazurin |  | 72 h | CC50 | 1.7 µM
CC[C@H](C)C(=O)O[C@H]1C[C@@H](C)C=C2C=C[C@H](C)[C@H](CC[C@@H]3C[C@@H](O)CC(=O)O3)[C@H]21 | SW-620 | SRB |  | 72 h | IC50 | 0.08 µM
CC(=O)O[C@@H]1c2c(ccc3ccc(=O)oc23)OC(C)(C)[C@@H]1OC(=O)C1(C)OC1C (stereo partly drawn) | HEp-2 | WST-1 |  |  | IC50 | 36.4 µM
COc1cccc2c1C(=O)c1c(O)c3c(c(O)c1C2=O)C[C@@](O)(C(=O)CO)C[C@@H]3O[C@H]1C[C@H](N)[C@H](O)[C@H](C)O1 | MCF7 | MTT | 25 µM | 48 h | viability | 16%
C[C@H]1[C@H](C)CC[C@]2(C(=O)O)CC[C@]3(C)C(=CC[C@@H]4[C@@]5(C)CC[C@H](O)C(C)(C)[C@@H]5CC[C@]43C)[C@H]12 | WS1 |  |  | 48 h | IC50 | 14 µM
C/C(=C\C(=O)OCCCCCCCCC(=O)O)C[C@@H]1OC[C@H](C[C@@H]2O[C@H]2[C@@H](C)[C@H](C)O)[C@@H](O)[C@H]1O | TZM-bl |  |  |  | CC50 | > 100 µM
O=[N+]([O-])c1ccc(-c2nc3cc(Cl)ccc3[nH]2)o1 | HEp-2 | resazurin |  | 72 h | CC50 | 5 µM
COC(=O)[C@]1(O)C[C@@H](O)[C@@H](O)[C@H](OC(=O)/C=C/c2ccc(O)c(O)c2)C1 | HEp-2 | WST-1 |  |  | IC50 | 21.2 µM
Cc1cn([C@H]2C[C@H](N=[N+]=[N-])[C@@H](CO)O2)c(=O)[nH]c1=O | TZM-bl | MTT |  | 48 h | CC50 | > 200 µg/mL
C=C(C)[C@H](CC=C(C)C)Cc1c(O)cc(O)c2c1O[C@H](c1ccc(O)cc1O)CC2=O | MCF7 | MTT |  | 48 h | IC50 | 19.2 µM
CSc1ccc(OCc2ncc([N+](=O)[O-])n2C)cc1 | THP-1 | MTT |  | 72 h | CC50 | > 62.5 µM
